# High-throughput results deposited in PubChem by Broad Institute.
# T cruzi inh – blocks replication of Trypanosoma cruzi; T. cruzi beta-gal in NIH3T3, luminescence, 90 h; inhibition, % (concentration not given with the values); 300,000 compounds, 1.4% hits; AID 1885;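 active = mean inhibition across valid replicates above about 55%, limit read from the data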;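 note: signal also drops with host cell toxicity which is not excluded here; 0% = plate median of DMSO wells and 100% = zero luminescence signal; higher percent means less beta-gal luminescence so fewer parasites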
#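 Assay system: NIH/3T3 host cells with β-galactosidase reporter T. cruzi; input: 5,000 host fibroblasts per well; compound: single 50 nL compound addition per well in DMSO; timing: ≥90 h infection period, 3 h prior cell attachment; measured by: GalScreen β-gal luminescence, detergent lysis, 60 min; evaluation: percent inhibition of parasite-derived β-gal signal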
# ARNT TACC3 PPI – ARNT/TACC3 interaction disruption; Q9Y6A5; 390,000 compounds, 0.66% hits; inhibition, % at 9.99 µM; AlphaScreen His-ARNT PAS-B/GST-TACC3 binding, luminescence; TACC3 fragment carries E629A point mutation;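 active = mean inhibition of replicates at least 50% and at least half of replicates each reaching 50%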;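 note: 0% = complete ARNT plus TACC3 wells and 100% = ARNT alone without TACC3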
# HIF act – HIF pathway transcriptional activation. U2OS HRE-luciferase reporter, luminescence; normalized: DMSO 0%, desferrioxamine 100%. activation, % at 7.5 µM (by protocol). 300,000 compounds, 0.32% hits;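 active = mean activation of at least 10% of the iron chelator positive control signal, with at least half of replicates also reaching 10%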
# AI-2 QS modul – modulates the Vibrio harveyi AI-2 quorum sensing system. Vibrio harveyi JMH597 AI-2 luminescence/OD600 ratio, 9 h; stronger effect = lower value; strain lacks LuxN and CqsS sensors; 0 = neutral-control median. activity change, % at 7.5 µM. 300,000 compounds, 0.4% hits. AID 2094; in the data active = activity change below about -75%, passing the limit was not always enough;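 note: luminescence divided by OD600 gain over 9 h not by final OD600 alone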
# Starred values were filed as active, the others as inactive; · = no result given. In the library only some 2% were active in any assay of this set; here they are far more common.
SMILES,T cruzi inh,ARNT TACC3 PPI,HIF act,AI-2 QS modul
C[C@H]1CCCCO[C@H](CN(C)C(=O)C2CCCCC2)[C@@H](C)CN([C@@H](C)CO)C(=O)c2cc(NC(=O)Nc3ccc4c(c3)OCO4)ccc2O1,·,5,·,·
CN1c2ccccc2N(C)C1(C)c1ccccc1,62*,36,0,31
COc1ccccc1N=Cc1c(C)[nH]n(-c2ccc(C)cc2C)c1=O,3,12,0,23
COC(=O)C[C@@H]1CC[C@@H](NC(=O)c2ccccc2)[C@@H](CO)O1,·,-3,·,·
c1ccc(Nc2cc(Nc3ccccc3)[nH]n2)cc1,24,4,0,-88*
CSCCC1NC(=O)C(C(C)=NNC(N)=O)=C1O (stereo not given),·,74*,·,·
O=C(C[C@H]1C[C@H]2c3cc(NC(=O)NC4CCCCC4)ccc3O[C@H]2[C@@H](CO)O1)NCc1cccnc1,·,0,·,·
CCOC(=O)c1c(NC(=O)C2=C(C)NC(=S)NC2c2ccccc2C(F)(F)F)sc(C)c1C (stereo not given),62*,-5,0,47
Cc1ccc(-n2nnnc2C(Cl)c2nnnn2-c2ccc(C)cc2)cc1,55*,·,0,37
CCN(CC)CCC(c1ccc(N(C)C)cc1)c1c(O)cc(OC)cc1OC (stereo not given),-3,30*,0,27
Cc1ccc(/C=C/C(=O)NCc2ccncc2)cc1,-4,0,0,-5
Cc1noc(C)c1S(=O)(=O)N(C)C[C@@H]1Oc2ccc(NC(=O)Cc3cn(C)c4ccccc34)cc2CC(=O)N([C@H](C)CO)C[C@H]1C,·,2,·,·
Cn1nc([N+](=O)[O-])c(C(C#N)c2ccccn2)c(Cl)c1=O (stereo not given),64*,12,0,46
COc1ccccc1CNC(=O)c1cccc(NC(=O)c2ccccc2)c1,-1,-2,26*,6
O=[N+]([O-])c1cc(Br)c2nsnc2c1N1CCOCC1,-11,6,-2,-6
COC(=O)C1=CN(Cc2ccc(OC)c(OC)c2)C=C(C(=O)OC)C1c1cccc(OC)c1OC,61*,-37,0,1
CCN(CC)CCn1c2ccccc2c2cnc(N)c(C#N)c21,65*,-3,25*,12
O=C(Nc1ccccc1N1CCCCC1)c1ccc([N+](=O)[O-])o1,·,6,·,·
CC(=O)c1cccc(CN2CCC(n3nccc3NC(=O)CCCc3ccccc3)CC2)c1,5,-1,0,35
C[C@H]1CN([C@@H](C)CO)S(=O)(=O)c2ccc(-c3ccccc3)cc2O[C@@H]1CN(C)C(=O)Cc1ccccc1,·,-16,·,·
COC(=O)NC(=S)Nc1ccc(Oc2ccc(Cl)cc2Cl)c(Cl)c1,62*,14,0,17
COc1ccc(C2(c3ccc(OC)cc3)NC(=O)N(CC(=O)Nc3ccc(OC(F)F)cc3)C2=O)cc1,28,0,0,3
C[C@@H]1CN([C@H](C)CO)S(=O)(=O)c2ccc(C#C[C@@H](C)O)cc2O[C@H]1CN(C)Cc1ccncc1,·,2,·,·
Fc1cccc(NC(=S)N2CCn3cccc3C2c2cccnc2)c1 (stereo not given),63*,-14,1,-5
COc1ccc(/C=N/Nc2cc(N3CCCC3)nc(N3CCCC3)n2)cc1,67*,·,0,21
SMILES,T cruzi inh,ARNT TACC3 PPI,HIF act,AI-2 QS modul
CC(C)(C)c1ccc(OCCOc2ccc(C(C)(C)C)cc2NC=O)c(NC=O)c1,59*,-5,-13,36
O=c1[nH]c(Nc2ccccc2)cc2ccccc12,2,28,0,14
CCOC(=O)CSc1nnc(-c2cccnc2)o1,-3,-2,0,-11
O=C(N/N=C/c1ccccc1O)C1(O)c2ccccc2-c2ccccc21,-7,·,1,30
O=C(CN1CCC(C(=O)c2ccc(Cl)cc2)CC1)Nc1ccc2c(c1)OCCO2,27,9,74*,24
C[C@@H]1CCCCO[C@H](CN(C)S(=O)(=O)c2ccc(F)cc2)[C@H](C)CN([C@@H](C)CO)C(=O)c2cc(NC(=O)Nc3ccccc3)ccc2O1,·,-7,·,·
CC(C)NC(=O)N(C)C[C@H]1OCCCC[C@@H](C)Oc2ccc(NC(=O)Nc3ccccc3)cc2C(=O)N([C@@H](C)CO)C[C@H]1C,·,-5,·,·
COc1ccc(/C=N/NS(=O)(=O)c2ccc(F)cc2)cc1COc1cc(F)ccc1[N+](=O)[O-],59*,7,0,46
CS(=O)(=O)c1cccc(-c2nnc(NC(=O)c3ccc(S(=O)(=O)N4CCCC4)cc3)o2)c1,-10,56*,0,23
Fc1ccc(CSc2nnc(-c3ccncc3)o2)cc1,0,-6,2,-78*
O=C(Nc1ccc(F)cc1)N1C[C@H]2[C@@H](c3ccccc31)[C@H](CO)N2C(=O)c1ccccn1,·,6,·,·
C[C@H](CO)N1C[C@H](C)[C@@H](CN(C)Cc2cccc(C(=O)O)c2)Oc2cc(C3=CCCCC3)ccc2S1(=O)=O,·,-3,·,·
CC(=O)Nc1ccc(S(=O)(=O)NCC(=O)OCC(=O)N2CCc3ccccc32)cc1,-18,-17,-7,30
CNC(=O)C[C@H]1CC[C@H]2[C@@H](COc3ccc(NC(=O)CC(F)(F)F)cc3C(=O)N2C)O1,·,2,·,·
Cc1nn(-c2ccc(F)cc2)c2nc(N)c(C#N)c(-c3ccc(O)c(O)c3)c12,59*,-5,-3,66
COc1ccc(NC(=O)N(C)C[C@@H]2Oc3ccc(NC(=O)Cc4ccccc4)cc3C(=O)N([C@H](C)CO)C[C@@H]2C)cc1,·,-4,·,·
O=C(NC[C@H]1[C@H](c2ccccc2)[C@@H](CO)N1C(=O)Cc1cccnc1)C1CC1,·,-16,·,·
Cc1ccc(/C=C/C(=O)N2CCCC(C)C2)cc1 (stereo not given),20,-3,-2,6
Cc1cccc(CSc2nc(N)c(C#N)c(-c3cccs3)c2C#N)c1,68*,-12,-1,19
O=C(N/N=C/c1c(O)ccc2ccccc12)c1cccnc1,66*,59*,83*,6
COc1ccc(CCNCC(O)COc2ccc(Cl)cc2)cc1OC (stereo not given),48,0,1,47
CCOC(=O)/C=C1\NC2(CCCCC2)Cc2cc(OC)c(OC)cc21,60*,5,0,3
Cc1cccc(-n2nc([N+](=O)[O-])c(=NCc3cccnc3)n2O)c1,55*,6,2,39
CCn1cc(CN2CCCC(C(=O)c3ccc(-c4ccccc4)cc3)C2)cn1 (stereo not given),65*,5,0,12
O=C(Cc1cccs1)N/N=C/c1ccccc1,2,-4,1,0
